This passage reports MIC results from ChEMBL document CHEMBL1142173, “Novel macrolide resistance module carried by the IncP-1beta resistance plasmid pRSB111, isolated from a wastewater treatment plant” (2007).

Converted amounts (≈) assume the structure as drawn.

Holding throughout (type): functional
Assay [1] deals with Pseudomonas sp. Nature of the assay: Antibacterial activity against Pseudomonas sp. B13 GFP1.
Assay [2] has as its system Escherichia coli. As to the kind of experiment: Antibacterial activity against Escherichia coli DH5-alpha containing macrolide-resistant pUC18-mph(E) region. The conditions noted are these: DH5alpha. In a few lines: (§1)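 Host is E. coli DH5α carrying pUC18 with PCR-amplified fragments of the pRSB111 macrolide resistance region (covering mphR(E), mph(E) and/or mrx(E)). MIC is read per recombinant strain, with DH5α carrying empty pUC18 as control.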

Assay [3] concerns Pseudomonas sp. As to the kind of experiment: Antibacterial activity against Pseudomonas sp. B13 GFP1 containing macrolide resistance plasmid pRSB111. In a few lines:
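Host is Pseudomonas sp. strain B13 GFP1 carrying pRSB111, captured by exogenous mating from wastewater-plant final effluent. It is maintained in LB with erythromycin (300 μg/ml) at 30°C. MIC is in μg/ml, with the plasmid-free B13 GFP1 strain tested alongside.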

Assay [4] deals with Escherichia coli. As to the kind of experiment: Antibacterial activity against Escherichia coli DH5-alpha containing macrolide-resistant pUC18-mrx(E) region. The conditions noted are these: DH5alpha. In a few lines:
as §1

Assay [5] deals with Escherichia coli. As to the kind of experiment: Antibacterial activity against Escherichia coli DH5alpha containing macrolide-resistant pUC18-mph(E)-mrx(E) region. In a few lines: as §1
Assay [6] has as its system Pseudomonas sp. As to the kind of experiment: Antibacterial activity against Pseudomonas sp. B13 GFP1 containing multiresistance plasmid pRSB101.
Assay [7] concerns Escherichia coli. As to the kind of experiment: Antibacterial activity against Escherichia coli DH5-alpha containing pUC18. The settings on record: DH5alpha. In a few lines:
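MIC measured for E. coli DH5α transformed with the empty vector pUC18, which served as the control. It was tested alongside DH5α carrying pUC18 clones of PCR-amplified fragments of the pRSB111 macrolide resistance region (mphR(E), mph(E), mrx(E)).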

`CC[C@H]1OC(=O)[C@H](C)[C@@H](O[C@H]2C[C@@](C)(OC)[C@@H](O)[C@H](C)O2)[C@H](C)[C@@H](O[C@@H]2O[C@H](C)C[C@H](N(C)C)[C@H]2O)[C@](C)(O)C[C@@H](C)C(=O)[C@H](C)[C@@H](O)[C@]1(C)O` [ERYTHROMYCIN]: the MIC in the assay with Pseudomonas sp. [1] amounted to 20 mg/L (≈ 27.3 µM); in the assay on Escherichia coli [2] it was 250 mg/L (≈ 341 µM); against Pseudomonas sp. [3], 2500 mg/L (≈ 3410 µM); against Escherichia coli [4] it was 150 mg/L (≈ 204 µM); in the assay on Escherichia coli [5] it was 2400 mg/L (≈ 3270 µM); against Pseudomonas sp. [6], 2500 mg/L (≈ 3410 µM). The same compound displayed an MIC in the assay on Escherichia coli [7] of 200 mg/L (≈ 273 µM).

`CC[C@H]1OC(=O)[C@H](C)[C@@H](O[C@H]2C[C@@](C)(OC)[C@@H](O)[C@H](C)O2)[C@H](C)[C@@H](O[C@@H]2O[C@H](C)C[C@H](N(C)C)[C@H]2O)[C@](C)(O)C[C@@H](C)/C(=N\OCOCCOC)[C@H](C)[C@@H](O)[C@]1(C)O` [ROXITHROMYCIN]: the MIC in the assay with Pseudomonas sp. [1] turned out to be 25 mg/L (≈ 29.9 µM); with Escherichia coli [2], 550 mg/L (≈ 657 µM); in the assay with Pseudomonas sp. [3], 1400 mg/L (≈ 1670 µM); in the assay on Escherichia coli [4], 300 mg/L (≈ 358 µM); in the assay on Escherichia coli [5], 2500 mg/L (≈ 2990 µM); against Pseudomonas sp. [6] it was 1200 mg/L (≈ 1430 µM). Besides, in the assay with Escherichia coli [7], the minimum inhibitory concentration (MIC) came out at 450 mg/L (≈ 538 µM).

As to `CC[C@H]1OC(=O)C[C@@H](O)[C@H](C)[C@@H](O[C@@H]2O[C@H](C)[C@@H](O[C@H]3C[C@@](C)(O)[C@@H](O)[C@H](C)O3)[C@H](N(C)C)[C@H]2O)[C@@H](CC=O)C[C@@H](C)C(=O)/C=C/C(C)=C/[C@@H]1CO[C@@H]1O[C@H](C)[C@@H](O)[C@@H](OC)[C@H]1OC` [TYLOSIN], the figures for the minimal inhibitory concentration (MIC) against Pseudomonas sp. [1], with Pseudomonas sp. [3] and with Pseudomonas sp. [6] were 150 mg/L (≈ 164 µM), 400 mg/L (≈ 437 µM) and 150 mg/L (≈ 164 µM), respectively.

By MIC is commonly meant the lowest concentration found to suppress growth.
